What was measured:
LOX IMVI [1] = assay: (§1) Cytotoxicity against human LOXIMVI cells after 24 hrs by SRB assay; format: functional
In short: (§2)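 NCI 60-line screen. Cells in RPMI 1640 with 5% FBS and 2 mM L-glutamine, seeded at 5,000–40,000 cells/well by doubling time, then incubated 24 h at 37 °C, 5% CO2 before dosing. Time-zero plates fixed with TCA at drug addition. DMSO stocks diluted in medium with gentamicin to five concentrations, […]. Protein read by SRB staining. GI50, TGI and LC50 derived relative to control and time-zero.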

KM12 = assay: Cytotoxicity against human KM12 cells after 24 hrs by SRB assay; format: functional; conditions: KM12, 24 h; in short: as §2
SW-620 = assay: Cytotoxicity against human SW620 cells after 24 hrs by SRB assay; format: cell-based; conditions: sw-620, 24 h
In short: (§3)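 NCI 60-cell-line screen: cells grown in RPMI 1640 with 5% FBS and 2 mM L-glutamine, seeded at 5,000–40,000 cells/well by doubling time, and preincubated 24 h at 37 °C in 5% CO2. Time-zero plates were TCA-fixed. DMSO stocks were diluted in medium with gentamicin to five concentrations (100, 10, 1.0, 0.1, […]). Protein was read by SRB, and GI50, TGI and LC50 were derived against time-zero.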

SK-MEL-5 = assay: Cytotoxicity against human SK-MEL-5 cells after 24 hrs by SRB assay; format: functional; conditions: SK-MEL-5, 24 h; in short: as §2
MDA-MB-468 [2] = assay: (§4) Cytotoxicity against human MDA-MB-468 cells after 24 hrs by SRB assay; format: functional; conditions: MDA-MB-468, 24 h; in short: as §2
A549 [3] = assay: (§5) Cytotoxicity against human A549 cells after 24 hrs by SRB assay; format: cell-based; conditions: a549, 24 h
In short: (§6)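 NCI 60-cell screen. Cells grown in RPMI 1640 with 5% FBS and 2 mM L-glutamine, seeded at 5,000–40,000 cells/well, preincubated 24 h at 37 °C in 5% CO2. Drug stock in DMSO, diluted in medium with gentamicin; five final concentrations, 100, 10, 1.0, 0.1 and […]. Time-zero plates were TCA-fixed. Protein read by SRB staining; GI50, TGI and LC50 taken relative to time-zero.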

SN12C = assay: Cytotoxicity against human SN12C cells after 24 hrs by SRB assay; format: cell-based; in short: as §3
SF-295 = assay: Cytotoxicity against human SF295 cells after 24 hrs by SRB assay; format: cell-based; conditions: sf-295, 24 h; in short: as §6
OVCAR-8 = assay: Cytotoxicity against human OVCAR8 cells after 24 hrs by SRB assay; format: functional; conditions: OVCAR-8, 24 h; in short: as §2
CCRF-CEM [4] = assay: (§7) Cytotoxicity against human CCRF-CEM cells after 24 hrs by SRB assay; format: cell-based; in short: as §6
NCI-H460 = assay: Cytotoxicity against human NCI-H460 cells after 24 hrs by SRB assay; format: cell-based; conditions: nci-h460, 24 h; in short: as §6
MDA-MB-435 [5] = assay: (§8) Cytotoxicity against human MDA-MB-435 cells after 24 hrs by SRB assay; format: functional; conditions: MDA-MB-435, 24 h; in short: as §2
CCRF-CEM [6] = assay: as §7; format: functional; in short: as §2
A549 [7] = assay: as §5; format: functional; conditions: A549, 24 h; in short: as §2
UACC-62 = assay: Cytotoxicity against human UACC62 cells after 24 hrs by SRB assay; format: functional; conditions: UACC-62, 24 h
In short: (§9)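 NCI 60-cell screen. Cells are grown in RPMI 1640 with 5% FBS and 2 mM L-glutamine and seeded at 5,000–40,000 cells/well according to doubling time. They are preincubated 24 h at 37 °C in 5% CO2, and Tz plates are TCA-fixed at drug addition. Drug stock is in DMSO, diluted in medium with gentamicin, and tested at five concentrations (100, 10, 1.0, 0.1, […]). Protein is read by SRB staining. GI50, TGI and LC50 are derived relative to time-zero and control wells.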

SR [8] = assay: (§10) Cytotoxicity against human SR cells after 24 hrs by SRB assay; format: functional; in short: as §9
UACC-257 = assay: Cytotoxicity against human UACC257 cells after 24 hrs by SRB assay; format: cell-based; conditions: uacc-257, 24 h; in short: as §3
OVCAR-4 = assay: Cytotoxicity against human OVCAR4 cells after 24 hrs by SRB assay; format: functional; conditions: OVCAR-4, 24 h; in short: as §2
RPMI-8226 = assay: Cytotoxicity against human RPMI8226 cells after 24 hrs by SRB assay; format: functional; conditions: RPMI-8226, 24 h; in short: as §2
SK-OV-3 = assay: Cytotoxicity against human SKOV3 cells after 24 hrs by SRB assay; format: functional; conditions: SK-OV-3, 24 h; in short: as §2
U-251 = assay: Cytotoxicity against human U251 cells after 24 hrs by SRB assay; format: cell-based; conditions: u-251, 24 h; in short: as §3
LOX IMVI [9] = assay: as §1; format: cell-based; in short: as §6
OVCAR-3 [10] = assay: (§11) Cytotoxicity against human OVCAR3 cells after 24 hrs by SRB assay; format: functional; conditions: OVCAR-3, 24 h; in short: as §2
HCT-116 = assay: Cytotoxicity against human HCT116 cells after 24 hrs by SRB assay; format: functional; conditions: HCT-116, 24 h; in short: as §2
EKVX = assay: Cytotoxicity against human EKVX cells after 24 hrs by SRB assay; format: cell-based; in short: as §6
BT-549 = assay: Cytotoxicity against human BT549 cells after 24 hrs by SRB assay; format: functional; conditions: BT-549, 24 h; in short: as §2
ACHN = assay: Cytotoxicity against human ACHN cells after 24 hrs by SRB assay; format: functional; in short: as §2
OVCAR-3 [11] = assay: as §11; format: cell-based; conditions: ovcar-3, 24 h; in short: as §6
SF-539 = assay: Cytotoxicity against human SF539 cells after 24 hrs by SRB assay; format: cell-based; conditions: sf-539, 24 h; in short: as §6
MDA-MB-231 = assay: Cytotoxicity against human MDA-MB-231 cells after 24 hrs by SRB assay; format: cell-based; conditions: mda-mb-231, 24 h; in short: as §6
MDA-MB-435 [12] = assay: as §8; format: cell-based; conditions: mda-mb-435, 24 h; in short: as §6
MDA-MB-468 [13] = assay: as §4; format: cell-based; conditions: mda-mb-468, 24 h; in short: as §6
[14] = Cytotoxicity against human Hs 578T cells after 24 hrs by SRB assay; format: cell-based; in short: as §6
COLO 205 = assay: Cytotoxicity against human COLO205 cells after 24 hrs by SRB assay; format: functional; conditions: COLO 205, 24 h; in short: as §2
SR [15] = assay: as §10; format: cell-based; in short: as §3
RXF 393 = assay: Cytotoxicity against human RXF393 cells after 24 hrs by SRB assay; format: functional; conditions: RXF 393, 24 h; in short: as §2
SNB-19 = assay: Cytotoxicity against human SNB19 cells after 24 hrs by SRB assay; format: functional; conditions: SNB-19, 24 h; in short: as §9
NCI/ADR-RES = assay: Cytotoxicity against human NCI/ADR-RES cells after 24 hrs by SRB assay; format: functional; in short: as §2

COc1ccc(C(=O)/C=C/c2cc3ccccc3[nH]c2=O)cc1
GI50 (LOX IMVI [1]): 1.85 µM | TGI (LOX IMVI [1]): 5.54 µM | GI50 (KM12): 2.85 µM | TGI (KM12): 7.81 µM | LC50 (SW-620): 40.2 µM | GI50 (SK-MEL-5): 5.73 µM | TGI (SK-MEL-5): 18.1 µM | GI50 (MDA-MB-468 [2]): 2.38 µM | TGI (MDA-MB-468 [2]): 5.98 µM | LC50 (A549 [3]): > 100 µM | LC50 (SN12C): > 100 µM | LC50 (SF-295): 80.8 µM | GI50 (OVCAR-8): 3.57 µM | TGI (OVCAR-8): > 100 µM | LC50 (CCRF-CEM [4]): > 100 µM | LC50 (NCI-H460): 66.8 µM | GI50 (MDA-MB-435 [5]): 3.92 µM | TGI (MDA-MB-435 [5]): 17.4 µM | GI50 (CCRF-CEM [6]): 4.04 µM | TGI (CCRF-CEM [6]): > 100 µM | GI50 (A549 [7]): 3.21 µM | TGI (A549 [7]): > 100 µM | GI50 (UACC-62): 4.38 µM | TGI (UACC-62): 19.3 µM | GI50 (SR [8]): 2.83 µM | TGI (SR [8]): > 100 µM | LC50 (UACC-257): 65.5 µM | GI50 (OVCAR-4): 2.94 µM | TGI (OVCAR-4): > 100 µM | GI50 (RPMI-8226): 2.79 µM | TGI (RPMI-8226): > 100 µM | GI50 (SK-OV-3): 4.44 µM | TGI (SK-OV-3): > 100 µM | LC50 (U-251): > 100 µM | LC50 (LOX IMVI [9]): 33.3 µM | GI50 (OVCAR-3 [10]): 2.49 µM | TGI (OVCAR-3 [10]): 6.72 µM | GI50 (HCT-116): 2.31 µM | TGI (HCT-116): 5.7 µM | LC50 (EKVX): > 100 µM | GI50 (BT-549): 2.7 µM | TGI (BT-549): 7.9 µM | GI50 (ACHN): 3.93 µM | TGI (ACHN): 16.7 µM | LC50 (OVCAR-3 [11]): 29.8 µM | LC50 (SF-539): 45.5 µM | LC50 (MDA-MB-231): > 100 µM | LC50 (MDA-MB-435 [12]): 91.6 µM | LC50 (MDA-MB-468 [13]): 39.8 µM | LC50 [14]: > 100 µM | GI50 (COLO 205): 3.66 µM | TGI (COLO 205): 13.4 µM | LC50 (SR [15]): > 100 µM | GI50 (RXF 393): 3.41 µM | TGI (RXF 393): 8.53 µM | GI50 (SNB-19): 4.2 µM | TGI (SNB-19): 19.1 µM | GI50 (NCI/ADR-RES): 2.63 µM | TGI (NCI/ADR-RES): 8.44 µM

O=C(/C=C/c1cc2ccccc2[nH]c1=O)c1ccc(Cl)cc1
GI50 (LOX IMVI [1]): 3.26 µM | TGI (LOX IMVI [1]): 22.1 µM | GI50 (KM12): 3.23 µM | TGI (KM12): 16.3 µM | LC50 (SW-620): 56.6 µM | GI50 (SK-MEL-5): 18.9 µM | TGI (SK-MEL-5): > 100 µM | GI50 (MDA-MB-468 [2]): 2.96 µM | TGI (MDA-MB-468 [2]): 9.88 µM | LC50 (A549 [3]): > 100 µM | LC50 (SN12C): > 100 µM | LC50 (SF-295): > 100 µM | GI50 (OVCAR-8): 4.93 µM | TGI (OVCAR-8): 21.2 µM | LC50 (CCRF-CEM [4]): > 100 µM | LC50 (NCI-H460): > 100 µM | GI50 (MDA-MB-435 [5]): 2.83 µM | TGI (MDA-MB-435 [5]): 13.1 µM | GI50 (CCRF-CEM [6]): 3.5 µM | TGI (CCRF-CEM [6]): > 100 µM | GI50 (A549 [7]): 7.24 µM | TGI (A549 [7]): > 100 µM | GI50 (UACC-62): 5.71 µM | TGI (UACC-62): 54.3 µM | GI50 (SR [8]): 1.71 µM | TGI (SR [8]): 19.1 µM | LC50 (UACC-257): > 100 µM | GI50 (OVCAR-4): 1.67 µM | TGI (OVCAR-4): > 100 µM | GI50 (RPMI-8226): 2.23 µM | TGI (RPMI-8226): 16.1 µM | TGI (SK-OV-3): > 100 µM | LC50 (U-251): 39.7 µM | LC50 (LOX IMVI [9]): > 100 µM | GI50 (OVCAR-3 [10]): 5.9 µM | TGI (OVCAR-3 [10]): 30.9 µM | GI50 (HCT-116): 3.26 µM | TGI (HCT-116): 14.8 µM | LC50 (EKVX): > 100 µM | GI50 (BT-549): 3.86 µM | TGI (BT-549): 17.1 µM | GI50 (ACHN): 7.27 µM | TGI (ACHN): 27.4 µM | LC50 (OVCAR-3 [11]): > 100 µM | LC50 (SF-539): 74.2 µM | LC50 (MDA-MB-231): > 100 µM | LC50 (MDA-MB-435 [12]): > 100 µM | LC50 (MDA-MB-468 [13]): 53.2 µM | LC50 [14]: > 100 µM | GI50 (COLO 205): 10.1 µM | TGI (COLO 205): 51.3 µM | LC50 (SR [15]): > 100 µM | GI50 (RXF 393): 4.32 µM | TGI (RXF 393): 29.9 µM | GI50 (SNB-19): 5.11 µM | TGI (SNB-19): > 100 µM | GI50 (NCI/ADR-RES): 4 µM | TGI (NCI/ADR-RES): 23.6 µM

Source: ChEMBL document CHEMBL2086296, “Synthesis of novel quinoline-2-one based chalcones of potential anti-tumor activity” (Eur J Med Chem, 2012)
